Laboratory results from ChEMBL document CHEMBL1221279, “Synthesis, biological evaluation, and structure-activity relationship study of novel cytotoxic aza-caffeic acid derivatives” (Bioorg Med Chem, 2010).
The source made the active and inactive calls. The rule behind the calls is not given here.

Test system: K562
Experiment: Induction of apoptosis in human K562 cells using Annexin V/PI staining at 8 uM after 72 hrs by flow cytometry relative to control (reference value: 5.45%)
Assay type: functional
Conditions: not given
`CCOc1ccc(COc2c(OC)cc(/C=C/C(=O)N3CCN(Cc4ccc(Cl)c(Cl)c4)CC3)cc2OC)cc1` showed an Activity of 20.38%.

Test system: not listed separately
Experiment: Cytotoxicity against human Bel7404 cells after 72 hrs by MTT assay
Assay type: functional, cell-based
Conditions: BEL-7404, 72 h
Outline: (§1)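 Cells grown in MEM with 10% fetal calf serum, penicillin and streptomycin at 37 °C, 5% CO2. Exponentially growing cells seeded in quadruplicate at 5 × 10³ per well and left 24 h before compounds (DMSO stocks) were added. After 72 h exposure, MTT added for 4 h at 37 °C, formazan dissolved in DMSO, read at 570 nm. IC50 read graphically from dose–response curves.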
Work on `CCOc1ccc(COc2c(OC)cc(/C=C/C(=O)N3CCN(Cc4ccc(Cl)c(Cl)c4)CC3)cc2OC)cc1` yielded an IC50 of 2 µM. Molecule `O=C(/C=C/c1ccc(O)c(O)c1)N1CCN(Cc2ccc(Cl)c(Cl)c2)CC1` has an IC50 of over 200 µM.

Test system: A549
Experiment: Cytotoxicity against human A549 cells after 72 hrs by MTT assay
Assay type: functional, cell-based
Conditions: A549, 72 h
Outline: as §1
`CCOc1ccc(COc2c(OC)cc(/C=C/C(=O)N3CCN(Cc4ccc(Cl)c(Cl)c4)CC3)cc2OC)cc1` showed an IC50 of 63.4 µM. For `O=C(/C=C/c1ccc(O)c(O)c1)N1CCN(Cc2ccc(Cl)c(Cl)c2)CC1`, the IC50 was over 200 µM.

Test system: not listed separately
Experiment: Cytotoxicity against human LS 174T cells after 72 hrs by MTT assay
Assay type: functional, cell-based
Conditions: LS174T
Outline: as §1
Molecule `CCOc1ccc(COc2c(OC)cc(/C=C/C(=O)N3CCN(Cc4ccc(Cl)c(Cl)c4)CC3)cc2OC)cc1` has an IC50 of over 200 µM. `O=C(/C=C/c1ccc(O)c(O)c1)N1CCN(Cc2ccc(Cl)c(Cl)c2)CC1` showed an IC50 of 50.4 µM.

Test system: K562
Experiment: Induction of apoptosis in human K562 cells using Annexin V/PI staining at 0.5 uM after 72 hrs by flow cytometry relative to control (reference value: 5.45%)
Assay type: functional
Conditions: not given
In the case of `CCOc1ccc(COc2c(OC)cc(/C=C/C(=O)N3CCN(Cc4ccc(Cl)c(Cl)c4)CC3)cc2OC)cc1`, the Activity is reported as 13.71%.

Test system: K562
Experiment: Induction of apoptosis in human K562 cells using Annexin V/PI staining at 0.5 uM after 48 hrs by flow cytometry relative to control (reference value: 4.17%)
Assay type: functional
Conditions: not given
`CCOc1ccc(COc2c(OC)cc(/C=C/C(=O)N3CCN(Cc4ccc(Cl)c(Cl)c4)CC3)cc2OC)cc1` gave an Activity of 8.26%.

Test system: HeLa
Experiment: Cytotoxicity against human HeLa cells after 72 hrs by MTT assay
Assay type: functional, cell-based
Conditions: not given
Outline: as §1
For `CCOc1ccc(COc2c(OC)cc(/C=C/C(=O)N3CCN(Cc4ccc(Cl)c(Cl)c4)CC3)cc2OC)cc1`, the IC50 was over 200 µM. Work on `O=C(/C=C/c1ccc(O)c(O)c1)N1CCN(Cc2ccc(Cl)c(Cl)c2)CC1` yielded an IC50 of over 200 µM.

Test system: K562
Experiment: Induction of apoptosis in human K562 cells using Annexin V/PI staining at 2 uM after 48 hrs by flow cytometry relative to control (reference value: 4.17%)
Assay type: functional
Conditions: not given
`CCOc1ccc(COc2c(OC)cc(/C=C/C(=O)N3CCN(Cc4ccc(Cl)c(Cl)c4)CC3)cc2OC)cc1` showed an Activity of 10.95%.

Test system: PC-3
Experiment: Cytotoxicity against human PC3 cells after 72 hrs by MTT assay
Assay type: functional, cell-based
Conditions: PC-3, 72 h
Outline: as §1
In the case of `CCOc1ccc(COc2c(OC)cc(/C=C/C(=O)N3CCN(Cc4ccc(Cl)c(Cl)c4)CC3)cc2OC)cc1`, the IC50 is reported as over 200 µM. For `O=C(/C=C/c1ccc(O)c(O)c1)N1CCN(Cc2ccc(Cl)c(Cl)c2)CC1`, the IC50 was over 200 µM.

Test system: BGC-823
Experiment: Cytotoxicity against human BGC823 cells after 72 hrs by MTT assay
Assay type: functional, cell-based
Conditions: BGC-823, 72 h
Outline: as §1
In the case of `CCOc1ccc(COc2c(OC)cc(/C=C/C(=O)N3CCN(Cc4ccc(Cl)c(Cl)c4)CC3)cc2OC)cc1`, the IC50 is reported as over 200 µM. In the case of `O=C(/C=C/c1ccc(O)c(O)c1)N1CCN(Cc2ccc(Cl)c(Cl)c2)CC1`, the IC50 is reported as over 200 µM.

Test system: K562
Experiment: Induction of apoptosis in human K562 cells using Annexin V/PI staining at 8 uM after 48 hrs by flow cytometry relative to control (reference value: 4.17%)
Assay type: functional
Conditions: not given
With `CCOc1ccc(COc2c(OC)cc(/C=C/C(=O)N3CCN(Cc4ccc(Cl)c(Cl)c4)CC3)cc2OC)cc1` the Activity was 14.83%.

Test system: KB
Experiment: Cytotoxicity against human KB cells after 72 hrs by MTT assay
Assay type: functional, cell-based
Conditions: not given
Outline: as §1
`CCOc1ccc(COc2c(OC)cc(/C=C/C(=O)N3CCN(Cc4ccc(Cl)c(Cl)c4)CC3)cc2OC)cc1` showed an IC50 of 0.2 µM. `O=C(/C=C/c1ccc(O)c(O)c1)N1CCN(Cc2ccc(Cl)c(Cl)c2)CC1` gave an IC50 of over 200 µM.

Test system: K562
Experiment: Induction of apoptosis in human K562 cells assessed as increase of Bax/Bcl-2 ratio after 48 hrs by Western blotting
Assay type: functional, cell-based
Conditions: not given
Outline: (§2)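 K562 cells treated for 48 h at the indicated concentrations, then lysed in Tris-HCl pH 7.5/NaCl buffer with protease inhibitors. Protein measured by Lowry assay. 40 µg total protein run on SDS–PAGE and blotted to PVDF. Probed overnight at 4 °C with anti-caspase-3, anti-Bax, anti-Bcl-2 and anti-β-actin, with HRP secondary and chemiluminescence. Bands quantified by densitometry, at least three independent experiments.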
For `CCOc1ccc(COc2c(OC)cc(/C=C/C(=O)N3CCN(Cc4ccc(Cl)c(Cl)c4)CC3)cc2OC)cc1`, the Activity was “Dose-dependent effect”.

Test system: not listed separately
Experiment: Cytotoxicity against human HO8910 cells after 72 hrs by MTT assay
Assay type: functional, cell-based
Conditions: HO-8910, 72 h
Outline: as §1
For `CCOc1ccc(COc2c(OC)cc(/C=C/C(=O)N3CCN(Cc4ccc(Cl)c(Cl)c4)CC3)cc2OC)cc1`, the IC50 was over 200 µM. With `O=C(/C=C/c1ccc(O)c(O)c1)N1CCN(Cc2ccc(Cl)c(Cl)c2)CC1` the IC50 was over 200 µM.

Test system: K562
Experiment: Induction of apoptosis in human K562 cells using Annexin V/PI staining at 2 uM after 72 hrs by flow cytometry relative to control (reference value: 5.45%)
Assay type: functional
Conditions: not given
For `CCOc1ccc(COc2c(OC)cc(/C=C/C(=O)N3CCN(Cc4ccc(Cl)c(Cl)c4)CC3)cc2OC)cc1`, the Activity was 17.82%.

Test system: not listed separately
Experiment: Cytotoxicity against human ECA109 cells after 72 hrs by MTT assay
Assay type: functional, cell-based
Conditions: ECa-109, 72 h
Outline: as §1
For `CCOc1ccc(COc2c(OC)cc(/C=C/C(=O)N3CCN(Cc4ccc(Cl)c(Cl)c4)CC3)cc2OC)cc1`, the IC50 was 1.1 µM. Work on `O=C(/C=C/c1ccc(O)c(O)c1)N1CCN(Cc2ccc(Cl)c(Cl)c2)CC1` yielded an IC50 of over 200 µM.

Test system: K562
Experiment: Cytotoxicity against human K562 cells at up to 8 uM by MTT assay
Assay type: functional, cell-based
Conditions: TDE = time-dependent effect
Outline: (§3)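 K562 cells grown in MEM with 10% fetal calf serum at 37 °C, 5% CO2, seeded in quadruplicate at 5 × 10³ per well. After 24 h, exposed to a range of concentrations for 48 or 72 h. MTT added for 4 h, formazan dissolved in DMSO, read at 570 nm. Viability expressed as % of untreated control, mean S.D. of at least three independent experiments.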
In the case of `CCOc1ccc(COc2c(OC)cc(/C=C/C(=O)N3CCN(Cc4ccc(Cl)c(Cl)c4)CC3)cc2OC)cc1`, the Activity is reported as “tde”.

Test system: CNE
Experiment: Cytotoxicity against human CNE cells after 72 hrs by MTT assay
Assay type: functional, cell-based
Conditions: not given
Outline: as §1
For `CCOc1ccc(COc2c(OC)cc(/C=C/C(=O)N3CCN(Cc4ccc(Cl)c(Cl)c4)CC3)cc2OC)cc1`, the IC50 was over 200 µM. Work on `O=C(/C=C/c1ccc(O)c(O)c1)N1CCN(Cc2ccc(Cl)c(Cl)c2)CC1` yielded an IC50 of over 200 µM.

Test system: K562
Experiment: Cytotoxicity against human K562 cells assessed as reduction of cell viability at 8 uM after 72 hrs by MTT assay relative to control
Assay type: functional
Conditions: not given
Outline: as §3
Molecule `CCOc1ccc(COc2c(OC)cc(/C=C/C(=O)N3CCN(Cc4ccc(Cl)c(Cl)c4)CC3)cc2OC)cc1` has an Activity of 37.9%.

Test system: K562
Experiment: Cytotoxicity against human K562 cells after 72 hrs by MTT assay
Assay type: functional, cell-based
Conditions: not given
Outline: as §1
For `CCOc1ccc(COc2c(OC)cc(/C=C/C(=O)N3CCN(Cc4ccc(Cl)c(Cl)c4)CC3)cc2OC)cc1`, the Activity was “Dose-dependent effect”.

Same assay, conditions: K562, 72 h
Work on `CCOc1ccc(COc2c(OC)cc(/C=C/C(=O)N3CCN(Cc4ccc(Cl)c(Cl)c4)CC3)cc2OC)cc1` yielded an IC50 of 1.7 µM. Work on `O=C(/C=C/c1ccc(O)c(O)c1)N1CCN(Cc2ccc(Cl)c(Cl)c2)CC1` yielded an IC50 of over 200 µM.

Test system: HL-60
Experiment: Cytotoxicity against human HL60 cells after 72 hrs by MTT assay
Assay type: functional, cell-based
Conditions: HL-60, 72 h
Outline: as §1
`CCOc1ccc(COc2c(OC)cc(/C=C/C(=O)N3CCN(Cc4ccc(Cl)c(Cl)c4)CC3)cc2OC)cc1` gave an IC50 of over 200 µM. `O=C(/C=C/c1ccc(O)c(O)c1)N1CCN(Cc2ccc(Cl)c(Cl)c2)CC1` showed an IC50 of 165 µM.

Test system: K562
Experiment: Induction of apoptosis in human K562 cells assessed as up-regulation of caspase 3 expression at up to 8 uM after 48 hrs by Western blotting
Assay type: functional, cell-based
Conditions: not given
Outline: as §2
With `CCOc1ccc(COc2c(OC)cc(/C=C/C(=O)N3CCN(Cc4ccc(Cl)c(Cl)c4)CC3)cc2OC)cc1` the Activity was “Active”.
